Source: ChEMBL document CHEMBL4145682, “An Affinity-Based Probe for the Human Adenosine A2A Receptor” (J Med Chem, 2018)
Active and inactive are the calls of the source. The calls are words filed in the database; no cut-off is given here.

Legend:
Adenosine receptor A2a [1] = target: T1, Adenosine receptor A2a (Homo sapiens, UniProt P29274); test: Displacement of [3H]ZM241385 human A2AR […] expressed in […] cell membranes incubated for 0.5 hrs
Outline: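 HEK293 cell membranes stably expressing hA2AR, 10 μg protein per tube. Buffer 25 mM Tris-HCl pH 7.4, 5 mM MgCl2, 0.1% CHAPS. [3H]ZM241385 displaced by increasing compound concentrations at 25°C for 0.5 h (standard) or 3 h. Nonspecific binding defined with 100 µM NECA. Stopped by GF/B filtration and scintillation counting. Apparent pKi, means ± SEM of three experiments in duplicate. Shift = pKi(3h) − pKi(0.5h).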

Adenosine receptor A2a [2] = target: T1, Adenosine receptor A2a; test: Potency shift, difference in pKi for displacement of [3H]ZM241385 human A2AR (1 to 316 residues) expressed in Pichia pastoris SMD1168 cell membranes incubated for 0.5 hrs to pKi for displacement of [3H]ZM241385 human A2AR (1 to 316 residues) expressed in Pichia pastoris SMD1168 cell membranes incubated for 3 hrs
Homo sapiens = species: Homo sapiens; test: Selectivity for human A2AR (1 to 316 residues) expressed in Pichia pastoris SMD1168 cell membranes over human A3AR
Adenosine receptor A2a [3] = target: T1, Adenosine receptor A2a; test: Photoaffinity labelling of N-terminal FLAG-tagged and C-terminal His-tagged human adenosine A2A receptor expressed in HEK293 cell membranes at 1 uM incubated for 1 hr by SDS PAGE and Western blot analysis based affinity-based protein labeling assay
Outline: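 Membranes (1 mg/mL in 50 mM Tris-HCl pH 7.4) came from HEK293 transiently transfected 48 h with FLAG-hA2AR-His. Incubated with probe (0.1–3 μM) or 1% DMSO for 1 h at room temperature. Click at room temperature for 1 h, with CuSO4 added last: 4.4 μM Cy3-azide, 33 mM ascorbate, 1.1 mM THPTA, 5.6 mM CuSO4. Denatured 30 min at 37°C. Read-out: in-gel fluorescence, with anti-FLAG Western blot (~50 kDa).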

Adenosine receptor A2a [4] = target: T1, Adenosine receptor A2a; test: Photoaffinity labelling of purified human A2AR (1 to 316 residues) by SDS-PAGE analaysis pretreated with 10 uM LUF7445 followed by compound addition at 1 uM by competitive labeling assay
Outline: (§1)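 Purified hA2AR (0.1 mg/mL) was preincubated 1 h on ice with 10 μM competitor or 1% DMSO. Then labeled with 1 μM probe for 0.5 h on ice. CuAAC with Cy3-azide followed, then SDS-PAGE in-gel fluorescence normalized to anti-His immunoblot. Three experiments; Student's t-test.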

Adenosine receptor A2a [5] = target: T1, Adenosine receptor A2a; test: Displacement of [3H]ZM241385 human A2AR (1 to 316 residues) expressed in Pichia pastoris SMD1168 cell membranes
Adenosine receptor A2a [6] = target: T1, Adenosine receptor A2a; test: Covalent binding to human A2AR (1 to 316 residues) expressed in Pichia pastoris SMD1168 cell membranes assessed as radioligand binding level pre-incubated at 1.5 to 5 nM followed by compound wash out before [3H]ZM241385 addition (reference value: 65 +/- 2%)
Adenosine receptor A2a [7] = target: T1, Adenosine receptor A2a; test: Photoaffinity labelling of purified human A2AR (1 to 316 residues) by Western blot analysis
Outline: (§2)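 His-tagged hA2AR (residues 1–316) from Pichia pastoris was purified by HisTrap, diluted to 0.1 mg/mL in 25 mM HEPES pH 7.5, 100 mM NaCl, 10 μM LMNG. Incubated with probe at a range of concentrations or 1% DMSO for 1 h on ice. CuAAC click on ice, 1 h: 5.6 mM CuSO4, 33 mM ascorbate, 1.1 mM THPTA, 4.4 μM Cy3-azide. Read-out: SDS-PAGE in-gel fluorescence of the ~47 kDa band, normalized to anti-His immunoblot. pEC50 fitted; three experiments.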

Adenosine receptor A2a [8] = target: T1, Adenosine receptor A2a; test: Photoaffinity labelling of purified human A2AR (1 to 316 residues) by SDS-PAGE analaysis pretreated with 10 uM ZM241385 followed by compound addition at 1 uM by competitive labeling assay; outline: as §1
Adenosine receptor A2a [9] = target: T1, Adenosine receptor A2a; test: Photoaffinity labelling of purified human A2AR (1 to 316 residues) by SDS-PAGE analaysis; outline: as §2

T1 sequence (P29274 whole entry): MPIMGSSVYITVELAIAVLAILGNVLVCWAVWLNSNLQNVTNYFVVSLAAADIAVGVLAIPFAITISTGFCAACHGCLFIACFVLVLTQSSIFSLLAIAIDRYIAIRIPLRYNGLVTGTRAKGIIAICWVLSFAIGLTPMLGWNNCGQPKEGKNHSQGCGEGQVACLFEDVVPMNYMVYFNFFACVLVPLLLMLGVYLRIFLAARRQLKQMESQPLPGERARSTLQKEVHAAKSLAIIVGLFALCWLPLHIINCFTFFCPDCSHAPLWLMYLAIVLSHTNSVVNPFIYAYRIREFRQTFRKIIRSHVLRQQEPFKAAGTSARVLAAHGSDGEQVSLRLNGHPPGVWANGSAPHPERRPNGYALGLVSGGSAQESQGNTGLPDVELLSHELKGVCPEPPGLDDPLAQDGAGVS

In the case of `Nc1nc(NCCCNC(=O)c2ccc(S(=O)(=O)F)cc2)nc2nc(-c3ccco3)nn12`, the Ki (Adenosine receptor A2a [1]) is reported as 5.37 nM and the fold change (FC) (Adenosine receptor A2a [2]) is reported as 0.72.
In the case of `C#CCN(CCCCCNc1nc(N)n2nc(-c3ccco3)nc2n1)C(=O)c1ccc(S(=O)(=O)F)cc1`, the Ki (Adenosine receptor A2a [1]) is reported as 3.89 nM, the Selectivity ratio (Homo sapiens) is reported as less than 10 and the Activity (Adenosine receptor A2a [3]) is reported as “Active”. The Activity (Adenosine receptor A2a [4]) was “inactive”, the inhibition (Adenosine receptor A2a [5]) was “Dose-dependent effect” and the Activity (Adenosine receptor A2a [6]) was 43%. For the same molecule, the Activity (Adenosine receptor A2a [7]) was “Active”, the Activity (Adenosine receptor A2a [8]) was “inactive” and the Activity (Adenosine receptor A2a [9]) was “Dose-dependent effect”. The EC50 (Adenosine receptor A2a [9]) was 794 nM and the fold change (FC) (Adenosine receptor A2a [2]) was 0.41.
In the case of `Nc1nc(NCCCCCNC(=O)c2ccc(S(=O)(=O)F)cc2)nc2nc(-c3ccco3)nn12`, the Ki (Adenosine receptor A2a [1]) is reported as 2.75 nM, the inhibition (Adenosine receptor A2a [1]) is reported as “Dose-dependent effect” and the inhibition (Adenosine receptor A2a [5]) is reported as “Dose-dependent effect”. The fold change (FC) (Adenosine receptor A2a [2]) was 0.65.
In the case of `Nc1nc(NCCCCNC(=O)c2ccc(S(=O)(=O)F)cc2)nc2nc(-c3ccco3)nn12`, the Ki (Adenosine receptor A2a [1]) is reported as 6.31 nM, the inhibition (Adenosine receptor A2a [1]) is reported as “Dose-dependent effect” and the inhibition (Adenosine receptor A2a [5]) is reported as “Dose-dependent effect”. It also gave a fold change (FC) (Adenosine receptor A2a [2]) of 0.85.
